Active and inactive are the calls of the source. The rule behind the calls is not given here.
How the values were obtained:
[1] = molecular target: Dual specificity protein kinase CLK1 (Mus musculus, UniProt P22518); test: Inhibition of mouse recombinant GST-tagged CLK1 using GRSRSRSRSRSR as substrate
How it was run: (§1)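 Mouse GST-fusion CLK1 or CLK3 expressed in E. coli. Assay buffer A (Tris-HCl pH 7.5, MgCl2, EGTA, DTT, heparin) plus 0.15 mg/mL BSA. RS peptide 1 μg/assay, 15 μM ATP final, 30 C. Blank subtracted; activity expressed as percent of activity without inhibitor. DMSO controls. Concentration range up to 10 μM.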

[2] = molecular target: Dual specificity protein kinase CLK4 (Homo sapiens) (UniProt Q9HAZ1); details: 10 uM
Sequence of Dual specificity protein kinase CLK4 (Homo sapiens) (Q9HAZ1 whole entry, looked up): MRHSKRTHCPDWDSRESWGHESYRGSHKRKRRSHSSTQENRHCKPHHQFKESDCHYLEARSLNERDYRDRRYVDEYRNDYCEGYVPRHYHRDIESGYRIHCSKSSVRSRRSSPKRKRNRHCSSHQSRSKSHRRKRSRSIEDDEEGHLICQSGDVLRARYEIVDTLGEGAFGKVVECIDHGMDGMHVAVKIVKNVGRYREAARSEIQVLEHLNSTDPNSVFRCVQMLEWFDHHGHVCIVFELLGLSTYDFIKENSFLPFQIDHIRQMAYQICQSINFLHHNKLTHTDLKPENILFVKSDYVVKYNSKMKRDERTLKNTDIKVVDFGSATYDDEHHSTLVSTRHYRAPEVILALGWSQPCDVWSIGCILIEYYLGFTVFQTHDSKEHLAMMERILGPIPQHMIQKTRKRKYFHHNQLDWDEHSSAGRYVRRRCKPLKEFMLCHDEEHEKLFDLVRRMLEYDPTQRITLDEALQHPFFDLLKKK

[3] = molecular target: Dual specificity protein kinase CLK3 (Mus musculus, UniProt O35492); test: Inhibition of mouse recombinant GST-tagged CLK3 using GRSRSRSRSRSR as substrate; how it was run: as §1
Sequence of Dual specificity protein kinase CLK3 (O35492 whole entry): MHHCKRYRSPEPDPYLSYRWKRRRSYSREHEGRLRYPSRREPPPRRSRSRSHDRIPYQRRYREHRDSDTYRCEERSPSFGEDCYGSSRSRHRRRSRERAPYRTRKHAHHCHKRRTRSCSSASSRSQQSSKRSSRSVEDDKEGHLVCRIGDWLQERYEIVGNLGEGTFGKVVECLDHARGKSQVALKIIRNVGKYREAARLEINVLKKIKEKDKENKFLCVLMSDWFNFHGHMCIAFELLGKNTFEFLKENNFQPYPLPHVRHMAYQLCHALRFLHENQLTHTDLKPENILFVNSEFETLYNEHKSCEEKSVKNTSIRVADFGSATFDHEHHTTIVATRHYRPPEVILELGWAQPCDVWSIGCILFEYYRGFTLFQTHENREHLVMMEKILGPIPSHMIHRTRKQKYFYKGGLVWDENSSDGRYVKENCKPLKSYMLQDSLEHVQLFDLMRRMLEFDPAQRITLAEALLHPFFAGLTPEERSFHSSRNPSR

[4] = molecular target: Dual specificity protein kinase CLK1 (Homo sapiens) (UniProt P49759); test: Inhibition of recombinant CLK1-mediated SR 9G8 protein phosphorylation at 10 uM after 30 mins by SDS-PAGE followed by autoradiography
Sequence of Dual specificity protein kinase CLK1 (Homo sapiens) (P49759 whole entry, looked up, canonical isoform): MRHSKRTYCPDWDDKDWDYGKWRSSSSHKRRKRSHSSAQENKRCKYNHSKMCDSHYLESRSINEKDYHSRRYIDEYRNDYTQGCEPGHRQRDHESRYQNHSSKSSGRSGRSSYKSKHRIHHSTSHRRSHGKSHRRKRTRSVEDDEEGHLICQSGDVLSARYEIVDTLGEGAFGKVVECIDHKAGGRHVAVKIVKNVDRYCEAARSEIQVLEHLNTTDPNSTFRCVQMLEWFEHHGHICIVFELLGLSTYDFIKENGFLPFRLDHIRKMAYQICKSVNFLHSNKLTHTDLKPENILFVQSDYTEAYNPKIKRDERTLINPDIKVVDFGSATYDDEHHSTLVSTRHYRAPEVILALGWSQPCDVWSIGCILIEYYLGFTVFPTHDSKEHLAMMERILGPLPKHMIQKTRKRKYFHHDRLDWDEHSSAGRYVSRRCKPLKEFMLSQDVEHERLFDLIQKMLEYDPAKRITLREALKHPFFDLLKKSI
How it was run: (§2)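 Recombinant SR protein 9G8 (87 ng) phosphorylated by each kinase, diluted to equal specific activity toward RS peptide. 15 μM [γ-33P]ATP, 30 min at 30 C, with or without 10 μM inhibitor. Reaction stopped in loading buffer; SDS-PAGE and autoradiography.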

[5] = molecular target: Dual specificity protein kinase CLK1 (Homo sapiens) (UniProt P49759); test: Inhibition of CLK1 transfected in human HeLa cells assessed as increase in exon inclusion ratio after 24 hrs by RT-PCR analysis; type: cell-based
How it was run: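 HeLa cells were transfected with […], with kinase-dead CLK1/K190R as comparator. Inhibitors at varying doses were added 3 h post-transfection, with 0.5% DMSO final in all cultures. Cells were harvested 24 h post-transfection, total RNA was extracted, and E1A splicing products were analysed by RT-PCR. Isoform molar ratios were measured by Bioanalyzer to give the exon inclusion ratio. Three independent samples were used.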

[6] = molecular target: T1, Dual specificity tyrosine-phosphorylation-regulated kinase 2 (Homo sapiens) (UniProt Q92630); details: 10 uM
T1 sequence (whole entry): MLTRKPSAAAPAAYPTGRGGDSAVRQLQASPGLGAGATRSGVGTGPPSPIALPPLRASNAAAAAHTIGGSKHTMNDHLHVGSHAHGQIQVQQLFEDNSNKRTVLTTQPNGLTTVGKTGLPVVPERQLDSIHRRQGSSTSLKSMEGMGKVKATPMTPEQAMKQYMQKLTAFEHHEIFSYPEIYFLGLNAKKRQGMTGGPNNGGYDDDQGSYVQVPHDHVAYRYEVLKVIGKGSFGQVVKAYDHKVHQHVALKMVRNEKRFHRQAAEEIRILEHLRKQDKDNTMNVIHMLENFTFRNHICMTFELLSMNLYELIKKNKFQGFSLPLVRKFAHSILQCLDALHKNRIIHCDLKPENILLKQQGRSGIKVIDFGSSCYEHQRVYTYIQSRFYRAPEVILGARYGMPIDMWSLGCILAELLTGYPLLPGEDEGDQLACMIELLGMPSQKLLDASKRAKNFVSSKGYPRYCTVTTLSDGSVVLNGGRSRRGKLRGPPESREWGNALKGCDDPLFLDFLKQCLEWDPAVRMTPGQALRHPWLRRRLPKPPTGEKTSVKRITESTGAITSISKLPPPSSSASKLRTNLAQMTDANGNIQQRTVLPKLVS

[7] = molecular target: Dual specificity tyrosine-phosphorylation-regulated kinase 1A (Rattus norvegicus, UniProt Q63470); test: Inhibition of rat recombinant GST-tagged DYRK1A using KKISGRLSPIMTEQ as substrate and [gamma32]-ATP after 30 mins by scintillation counting
How it was run: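 GST fusion kinases expressed in E. coli and purified on glutathione-agarose; DYRK1A is rat, DYRK2 is human. Assay buffer A (25 mM Tris-HCl pH 7.5, 10 mM MgCl2, 1 mM EGTA, 1 mM DTT, 50 μg/mL heparin) plus 0.15 mg/mL BSA. Product captured on P81 paper, washed in 1% phosphoric acid, scintillation counted. Activity expressed as percent of uninhibited control.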

[8] = molecular target: Dual specificity protein kinase CLK3 (Homo sapiens) (UniProt P49761); test: Inhibition of CLK3-mediated SRp55 protein phosphorylation in TNFalpha-stimulated human HMEC1 cells after 1 hr by Western blot analysis; type: cell-based
Sequence of Dual specificity protein kinase CLK3 (Homo sapiens) (P49761 whole entry, looked up): as the sequence (O35492 whole entry) above, with I55L, H64R, C83Y, S86P, A99G, S484T counted along it
How it was run: (§3)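 HMEC-1 cells grown in endothelial medium with 5% FCS at 37 C, 5% CO2. Serum-starved 1 h in basal medium, pretreated 1 h with inhibitor at varying concentrations, then stimulated with 10 ng/mL TNF-alpha. Lysed 2 min after stimulation. Phospho-SRp75 and phospho-SRp55 detected by Western blot with mAb1H4, GAPDH as loading control, quantified by densitometry. At least 3 independent experiments.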

[9] = molecular target: Dual specificity protein kinase CLK2 (Homo sapiens) (UniProt P49760); details: 10 uM
Sequence of Dual specificity protein kinase CLK2 (Homo sapiens) (P49760 whole entry, looked up): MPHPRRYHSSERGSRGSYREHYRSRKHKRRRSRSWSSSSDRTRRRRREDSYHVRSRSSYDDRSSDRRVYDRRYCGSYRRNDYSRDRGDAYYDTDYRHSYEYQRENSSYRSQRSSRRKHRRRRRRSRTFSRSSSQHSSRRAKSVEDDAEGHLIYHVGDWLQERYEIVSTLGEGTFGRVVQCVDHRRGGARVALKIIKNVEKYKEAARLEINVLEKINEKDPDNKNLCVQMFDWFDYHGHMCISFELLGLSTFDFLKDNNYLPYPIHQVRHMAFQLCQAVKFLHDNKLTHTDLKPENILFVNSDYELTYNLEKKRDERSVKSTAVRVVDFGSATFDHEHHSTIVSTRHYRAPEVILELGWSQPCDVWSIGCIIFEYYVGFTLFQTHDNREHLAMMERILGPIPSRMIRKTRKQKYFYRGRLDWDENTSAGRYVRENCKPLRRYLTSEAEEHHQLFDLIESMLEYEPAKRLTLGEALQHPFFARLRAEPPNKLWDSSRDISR

[10] = molecular target: Dual specificity protein kinase CLK1 (Homo sapiens) (UniProt P49759); test: Inhibition of CLK1-mediated SRp75 protein phosphorylation in TNFalpha-stimulated human HMEC1 cells after 1 hr by Western blot analysis; type: cell-based; how it was run: as §3
[11] = molecular target: Dual specificity protein kinase CLK3 (Homo sapiens) (UniProt P49761); test: Inhibition of CLK3-mediated SRp75 protein phosphorylation in TNFalpha-stimulated human HMEC1 cells after 1 hr by Western blot analysis; type: cell-based; how it was run: as §3
[12] = molecular target: T2, Dual specificity tyrosine-phosphorylation-regulated kinase 3 (Homo sapiens) (UniProt O43781); test: Inhibition of recombinant DYRK3-mediated SR 9G8 protein phosphorylation at 10 uM after 30 mins by SDS-PAGE followed by autoradiography; how it was run: as §2
T2 sequence (whole entry): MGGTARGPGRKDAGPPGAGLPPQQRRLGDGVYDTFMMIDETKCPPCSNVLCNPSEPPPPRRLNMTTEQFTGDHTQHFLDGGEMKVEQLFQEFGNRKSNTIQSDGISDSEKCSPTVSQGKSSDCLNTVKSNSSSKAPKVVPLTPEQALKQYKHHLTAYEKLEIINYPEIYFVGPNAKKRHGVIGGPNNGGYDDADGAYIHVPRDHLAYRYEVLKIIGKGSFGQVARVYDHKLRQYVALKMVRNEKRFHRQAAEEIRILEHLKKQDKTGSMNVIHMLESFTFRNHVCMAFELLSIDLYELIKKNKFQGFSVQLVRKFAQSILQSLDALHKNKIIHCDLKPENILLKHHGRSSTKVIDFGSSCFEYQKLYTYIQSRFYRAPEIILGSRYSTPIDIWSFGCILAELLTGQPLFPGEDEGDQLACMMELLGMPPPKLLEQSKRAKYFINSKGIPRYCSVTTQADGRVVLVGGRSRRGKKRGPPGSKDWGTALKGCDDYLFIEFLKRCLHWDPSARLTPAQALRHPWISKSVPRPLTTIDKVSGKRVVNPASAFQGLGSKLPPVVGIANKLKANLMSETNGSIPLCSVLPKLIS

[13] = molecular target: Dual specificity protein kinase CLK1 (Homo sapiens) (UniProt P49759); test: Inhibition of CLK1-mediated SRp55 protein phosphorylation in TNFalpha-stimulated human HMEC1 cells after 1 hr by Western blot analysis; type: cell-based; how it was run: as §3
[14] = species: Sus scrofa; test: Inhibition of pig brain CK1 delta/epsilon using RRKHAAIGpSAYSITA as substrate at 10 uM
How it was run: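 Native CK1δ/ε from porcine brain, assayed in 3-fold diluted buffer C with 25 μM CKS peptide substrate. 15 μM ATP final, 30 C. Activity is percent of uninhibited control after blank subtraction, with DMSO controls. Inhibitor tested over a range of concentrations up to 10 μM.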

[15] = molecular target: Glycogen synthase kinase-3 (Sus scrofa, UniProt B2LUN4+I6LNT8); test: Inhibition of pig brain GSK-3alpha/beta using YRRAAVPPSPSLSRHSSPHQSpEDEEE as substrate
How it was run: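 Compounds were tested at various concentrations, the highest being 10 μM, with DMSO dilution controls. Blanks were subtracted and activity was expressed as percent of the uninhibited maximum.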

Sequence of Dual specificity protein kinase CLK1 (P22518 whole entry, the tested form may be a part): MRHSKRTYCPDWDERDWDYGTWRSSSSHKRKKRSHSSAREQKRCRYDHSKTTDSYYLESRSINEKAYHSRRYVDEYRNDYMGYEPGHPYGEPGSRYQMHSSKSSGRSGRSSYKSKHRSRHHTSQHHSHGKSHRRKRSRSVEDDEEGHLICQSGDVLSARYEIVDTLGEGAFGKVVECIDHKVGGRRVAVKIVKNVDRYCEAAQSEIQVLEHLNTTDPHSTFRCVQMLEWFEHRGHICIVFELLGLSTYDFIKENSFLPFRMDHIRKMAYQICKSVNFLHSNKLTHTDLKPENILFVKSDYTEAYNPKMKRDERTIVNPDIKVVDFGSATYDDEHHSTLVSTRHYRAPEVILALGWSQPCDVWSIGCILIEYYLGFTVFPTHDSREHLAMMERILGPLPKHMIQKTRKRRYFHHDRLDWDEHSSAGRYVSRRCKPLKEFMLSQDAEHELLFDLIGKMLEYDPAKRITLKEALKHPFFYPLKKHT

For `O=C1NC(Nc2ccccc2)=N/C1=C\c1ccc2c(c1)OCO2`, the IC50 [1] was 15 nM, the inhibition [2] was “Active” and the IC50 [3] was greater than 10000 nM. The inhibition [4] was “Active”, the “increase in exon inclusion ratio” value [5] was “Dose-dependent effect” and the inhibition [6] was “Active”. For the same compound, the IC50 [7] was 40 nM, the inhibition [8] was “Active” and the inhibition [9] was “Active”. For the same compound, the inhibition [10] was “Active”, the inhibition [11] was “Active” and the inhibition [12] was “Active”. For the same compound, the inhibition [13] was “Active”, the inhibition [14] was “inactive” and the IC50 [15] was greater than 10000 nM.
